{"source": "ChEMBL document CHEMBL2086333", "about": "“Albopunctatone, an antiplasmodial anthrone-anthraquinone from the Australian ascidian Didemnum albopunctatum” (J Nat Prod, 2012)", "key": {"[1]": {"experiment": "Selectivity index, ratio of cytotoxicity against human MDA-M cells to IC50 for chloroquine-sensitive Plasmodium falciparum 3D7", "type": "toxicity, cell-based", "settings": "read-out: Selectivity Index"}, "[2]": {"experiment": "Selectivity index, ratio of cytotoxicity against human MCF10A cells to IC50 for chloroquine-sensitive Plasmodium falciparum 3D7", "type": "toxicity, cell-based, MCF-10A", "settings": "read-out: Selectivity Index"}, "BT-474 [3]": {"tested_on": "BT-474", "experiment": "Toxicity against human BT474 cells at =<40 uM incubated for 72 hrs by resazurin dye reduction assay", "type": "cell-based", "settings": "bt-474, 72 h", "outline": "(§1)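 Adherent cancer cells seeded according to growth rate, compound exposure 72 h at 37 °C, 5% CO2, highest concentration 40 μM. Resazurin at 600 μM final, 4 h, fluorescence 530/595 nm. % growth inhibition scaled between >10% DMSO or 20 μM puromycin (100%) and 0.4% DMSO (0%). Triplicate. IC50 by variable-slope nonlinear regression on log dose.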"}, "[4]": {"tested_on": "Trypanosoma brucei brucei", "experiment": "Antitrypanosomal activity against Trypanosoma brucei brucei up to 40 uM incubated for 48 hrs by Alamar Blue assay", "type": "functional, organism-based", "outline": "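T. b. brucei at 2000 cells/mL in HMI-9 with 10% FCS and penicillin/streptomycin, preincubated 24 h. Compound in DMSO prediluted 1:20 in supplemented DMEM, tested up to 40 μM, 48 h at 37 °C, 5% CO2. Alamar Blue added, 2 h under the same conditions then 22 h RT. Fluorescence ex 535/em 590 nm.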"}, "[5]": {"experiment": "Selectivity index, ratio of cytotoxicity against human HEK293 cells to IC50 for chloroquine-sensitive Plasmodium falciparum 3D7", "type": "toxicity, cell-based", "settings": "read-out: Selectivity Index"}, "PANC-1 [6]": {"tested_on": "PANC-1", "experiment": "Toxicity against human PANC1 cells at =<40 uM incubated for 72 hrs by resazurin dye reduction assay", "type": "cell-based", "settings": "panc-1, 72 h", "outline": "as §1"}, "[7]": {"experiment": "Toxicity against human SU8686 cells at =<40 uM incubated for 72 hrs by resazurin dye reduction assay", "type": "cell-based", "settings": "su.86.86, 72 h", "outline": "as §1"}, "[8]": {"experiment": "Selectivity index, ratio of cytotoxicity against human BxPC3 cells to IC50 for chloroquine-sensitive Plasmodium falciparum 3D7", "type": "toxicity, cell-based, BXPC-3", "settings": "read-out: Selectivity Index"}, "[9]": {"experiment": "Selectivity index, ratio of cytotoxicity against human SU8686 cells to IC50 for chloroquine-sensitive Plasmodium falciparum 3D7", "type": "toxicity, cell-based", "settings": "read-out: Selectivity Index"}, "[10]": {"experiment": "Selectivity index, ratio of cytotoxicity against human BT474 cells to IC50 for chloroquine-sensitive Plasmodium falciparum 3D7", "type": "toxicity, cell-based, BT-474", "settings": "read-out: Selectivity Index"}, "Plasmodium falciparum [11]": {"tested_on": "Plasmodium falciparum", "experiment": "Antimalarial activity against chloroquine-sensitive Plasmodium falciparum 3D7 assessed as reduction in parasite replication incubated for 72 hrs", "settings": "3D7, 72 h"}, "BXPC-3 [12]": {"tested_on": "BXPC-3", "experiment": "Toxicity against human BxPC3 cells at =<40 uM incubated for 72 hrs by resazurin dye reduction assay", "type": "cell-based", "settings": "bxpc-3, 72 h", "outline": "as §1"}, "MCF-10A": {"tested_on": "MCF-10A", "experiment": "Toxicity against human MCF10A cells at =<40 uM incubated for 72 hrs by resazurin dye reduction assay", "type": "cell-based", "outline": "as §1"}, "[13]": {"experiment": "Selectivity index, ratio of cytotoxicity against human PANC1 cells to IC50 for chloroquine-sensitive Plasmodium falciparum 3D7", "type": "toxicity, cell-based, PANC-1", "settings": "read-out: Selectivity Index"}, "HEK293": {"tested_on": "HEK293", "experiment": "Toxicity against human HEK293 cells at =<40 uM incubated for 72 hrs by resazurin dye reduction assay", "type": "cell-based", "settings": "hek293, 72 h", "outline": "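HEK293 adherent cells, compound exposure 72 h at 37 °C, 5% CO2, highest concentration 40 μM. Supernatant replaced with 10% Presto Blue in DMEM plus 2 mM glutamax, 3 h, fluorescence 530/595 nm. % inhibition scaled between >10% DMSO or 20 μM puromycin (100%) and 0.4% DMSO (0%). Triplicate. IC50 by variable-slope nonlinear regression.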"}, "Plasmodium falciparum [14]": {"tested_on": "Plasmodium falciparum", "experiment": "Antimalarial activity against chloroquine-resistant Plasmodium falciparum Dd2 assessed as reduction in parasite replication incubated for 72 hrs", "settings": "Dd2, 72 h"}, "[15]": {"experiment": "Toxicity against human MDA-M cells at =<40 uM incubated for 72 hrs by resazurin dye reduction assay", "type": "cell-based", "outline": "as §1"}, "Plasmodium falciparum [16]": {"tested_on": "Plasmodium falciparum", "experiment": "Antimalarial activity against chloroquine-sensitive Plasmodium falciparum 3D7 assessed as reduction in parasite replication at 40 uM incubated for 72 hrs"}, "Plasmodium falciparum [17]": {"tested_on": "Plasmodium falciparum", "experiment": "Antimalarial activity against chloroquine-resistant Plasmodium falciparum Dd2 assessed as reduction in parasite replication at 40 uM incubated for 72 hrs"}, "PANC-1 [18]": {"tested_on": "PANC-1", "experiment": "Growth inhibition of human PANC1 cells at 20 uM incubated for 72 hrs by resazurin dye reduction assay", "type": "functional", "settings": "PANC-1, 72 h, read-out: GI"}, "[19]": {"experiment": "Growth inhibition of human MDA-M cells at 20 uM incubated for 72 hrs by resazurin dye reduction assay", "type": "functional", "settings": "read-out: GI"}, "[20]": {"experiment": "Growth inhibition of human SU8686 cells at 20 uM incubated for 72 hrs by resazurin dye reduction assay", "type": "functional", "settings": "SU.86.86, 72 h, read-out: GI"}, "BT-474 [21]": {"tested_on": "BT-474", "experiment": "Growth inhibition of human BT474 cells at 20 uM incubated for 72 hrs by resazurin dye reduction assay", "type": "functional", "settings": "BT-474, 72 h, read-out: GI"}, "[22]": {"experiment": "Growth inhibition of human HEK293 cells at 20 uM incubated for 72 hrs by resazurin dye reduction assay", "type": "cell-based", "settings": "read-out: GI"}, "BXPC-3 [23]": {"tested_on": "BXPC-3", "experiment": "Growth inhibition of human BxPC3 cells at 20 uM incubated for 72 hrs by resazurin dye reduction assay", "type": "functional", "settings": "BXPC-3, 72 h, read-out: GI"}, "[24]": {"experiment": "Growth inhibition of human MCF10A cells at 20 uM incubated for 72 hrs by resazurin dye reduction assay", "type": "cell-based, MCF-10A", "settings": "read-out: GI"}}, "note": "Calls of active or inactive are those of the source. The rule behind the calls is not given here.", "data": [{"compound": "O=C1c2cccc(O)c2C(=O)c2c1ccc(C1(O)c3cccc(O)c3C(=O)c3c(O)cccc31)c2O", "note": "[ALBOPUNCTATONE]", "values": [{"measurement": "selectivity ratio", "setting": "[1]", "result": "> 9.1"}, {"measurement": "selectivity ratio", "setting": "[2]", "result": "> 9.1"}, {"measurement": "Activity", "setting": "BT-474 [3]", "result": "Non-toxic"}, {"measurement": "Activity", "setting": "[4]", "result": "inactive"}, {"measurement": "selectivity ratio", "setting": "[5]", "result": "> 9.1"}, {"measurement": "Activity", "setting": "PANC-1 [6]", "result": "Non-toxic"}, {"measurement": "Activity", "setting": "[7]", "result": "Non-toxic"}, {"measurement": "selectivity ratio", "setting": "[8]", "result": "> 9.1"}, {"measurement": "selectivity ratio", "setting": "[9]", "result": "> 9.1"}, {"measurement": "selectivity ratio", "setting": "[10]", "result": "> 9.1"}, {"measurement": "IC50", "setting": "Plasmodium falciparum [11]", "result": 4400, "unit": "nM"}, {"measurement": "Activity", "setting": "BXPC-3 [12]", "result": "Non-toxic"}, {"measurement": "Activity", "setting": "MCF-10A", "result": "Non-toxic"}, {"measurement": "selectivity ratio", "setting": "[13]", "result": "> 9.1"}, {"measurement": "Activity", "setting": "HEK293", "result": "Non-toxic"}, {"measurement": "IC50", "setting": "Plasmodium falciparum [14]", "result": 5300, "unit": "nM"}, {"measurement": "Activity", "setting": "[15]", "result": "Non-toxic"}]}, {"compound": "C[C@@H]1CC[C@H]2[C@@H](C)C(=O)O[C@@H]3O[C@@]4(C)CC[C@@H]1[C@]32OO4", "note": "[ARTEMISININ]", "values": [{"measurement": "IC50", "setting": "Plasmodium falciparum [11]", "result": 7.2, "unit": "nM"}]}, {"compound": "O=C1c2cccc(O)c2C(=O)c2c(O)cccc21", "note": "[DANTHRON]", "values": [{"measurement": "Activity", "setting": "BT-474 [3]", "result": "Non-toxic"}, {"measurement": "Activity", "setting": "[4]", "result": "inactive"}, {"measurement": "Activity", "setting": "PANC-1 [6]", "result": "Non-toxic"}, {"measurement": "Activity", "setting": "[7]", "result": "Non-toxic"}, {"measurement": "Activity", "setting": "Plasmodium falciparum [16]", "result": "inactive"}, {"measurement": "Activity", "setting": "Plasmodium falciparum [17]", "result": "inactive"}, {"measurement": "Activity", "setting": "BXPC-3 [12]", "result": "Non-toxic"}, {"measurement": "Activity", "setting": "MCF-10A", "result": "Non-toxic"}, {"measurement": "Activity", "setting": "HEK293", "result": "Non-toxic"}, {"measurement": "Activity", "setting": "[15]", "result": "Non-toxic"}]}, {"compound": "COc1ccc(C[C@H](N)C(=O)N[C@H]2[C@@H](O)[C@H](n3cnc4c(N(C)C)ncnc43)O[C@@H]2CO)cc1", "note": "[PUROMYCIN]", "values": [{"measurement": "inhibition of growth at 20 µM", "setting": "PANC-1 [18]", "result": 100, "unit": "%"}, {"measurement": "inhibition of growth at 20 µM", "setting": "[19]", "result": 100, "unit": "%"}, {"measurement": "inhibition of growth at 20 µM", "setting": "[20]", "result": 100, "unit": "%"}, {"measurement": "inhibition of growth at 20 µM", "setting": "BT-474 [21]", "result": 100, "unit": "%"}, {"measurement": "inhibition at 72 h, 20 µM", "setting": "[22]", "result": 100, "unit": "%"}, {"measurement": "inhibition of growth at 20 µM", "setting": "BXPC-3 [23]", "result": 100, "unit": "%"}, {"measurement": "IC50", "setting": "Plasmodium falciparum [11]", "result": 89, "unit": "nM"}, {"measurement": "inhibition at 72 h, 20 µM", "setting": "[24]", "result": 100, "unit": "%"}]}]}
